Measurements taken from ChEMBL document CHEMBL1157173, “Isocoumarin-based inhibitors of pancreatic cholesterol esterase” (Bioorg Med Chem, 2008).

Test: Binding affinity to pig pancreatic cholesterol esterase
Parameters: species or system Sus scrofa
Method in brief: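 Porcine enzyme assayed in 0.1 M Hepes, pH 7, with 6 mM taurocholate and 1 mM p-nitrophenylbutyrate substrate; hydrolysis followed at 405 nm. Inhibition constants derived from double reciprocal and Dixon plots, and for high-affinity inhibitors from Straus-Goldstein plots.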

Compound	Ki [µM]
COc1oc(=O)c2cc(NC(=O)C3CCCCC3)ccc2c1Cl	> 25
Nc1ccc2cc(OCCBr)oc(=O)c2c1	> 100
O=c1oc(OCCCBr)c(Cl)c2ccc([N+](=O)[O-])cc12	1.6
O=c1oc(OCC2CCCCC2)c(Cl)c2ccccc12	1.8
O=c1oc(OCC2CCCCC2)cc2ccc([N+](=O)[O-])cc12	54
O=c1oc(OC2CCCCC2)c(Cl)c2ccccc12	1.2
O=c1oc(OCCBr)c(Cl)c2ccc([N+](=O)[O-])cc12	0.26
CCCCOc1oc(=O)c2ccccc2c1Cl	6.5
O=c1oc(OC2CCCC2)c(Cl)c2ccccc12	0.95
O=c1oc(OCCCC2CCCC2)c(Cl)c2ccccc12	0.019
O=C(c1c(OCCC2CCCCC2)oc(=O)c2ccccc12)C(F)(F)F	73
O=C(c1c(OCC2CCCCC2)oc(=O)c2ccccc12)C(F)(F)F	> 100
O=c1oc(OCCCC2CCCCC2)c(Cl)c2ccccc12	0.18
O=c1oc(OCCBr)cc2ccc([N+](=O)[O-])cc12	50
CCCOc1oc(=O)c2ccccc2c1Cl	3.6
O=c1oc(OC2CCC(C3CCCCC3)CC2)c(Cl)c2ccccc12 (stereo not given)	0.19
O=c1oc(OCCC2CCCCC2)c(Cl)c2ccc([N+](=O)[O-])cc12	0.7
O=c1oc(OCCCCCC2CCCCC2)c(Cl)c2ccccc12	62
O=c1oc(OCCCCC2CCCCC2)c(Cl)c2ccccc12	0.011
Nc1ccc2c(Cl)c(OCCBr)oc(=O)c2c1	26
O=c1oc(OCCC2CCCCC2)c(Cl)c2ccccc12	1.2
O=c1oc(OCC2CCCC2)c(Cl)c2ccccc12	0.36
O=c1oc(OCCCBr)cc2ccc([N+](=O)[O-])cc12	33
COc1oc(=O)c2cc(NC(=O)c3ccccc3)ccc2c1Cl	> 250
COc1oc(=O)c2cc(N)ccc2c1Cl	17
COc1oc(=O)c2cc([N+](=O)[O-])ccc2c1Cl	19
CCCOc1oc(=O)c2ccccc2c1C(=O)C(F)(F)F	> 25
O=c1oc(OCC2CCCCC2)c(Cl)c2ccc([N+](=O)[O-])cc12	5.7
O=c1oc(OCCC2CCCC2)c(Cl)c2ccccc12	0.26
O=c1oc(OCCC2CCCCC2)cc2ccc([N+](=O)[O-])cc12	> 100
